According to ChEMBL document CHEMBL1944580, “Synthesis of novel sulfonamide-1,2,4-triazoles, 1,3,4-thiadiazoles and 1,3,4-oxadiazoles, as potential antibacterial and antifungal agents. Biological evaluation and conformational analysis studies” (2012):
Converted amounts (≈) assume the structure as drawn.

Columns and labels:
Escherichia coli [1] = assay: Antibacterial activity against Escherichia coli ATCC 35210 treated for 24 hrs followed by sub-cultivated for 72 hrs by micro dilution method; type: functional
Outline: (§1)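 2 µl from each well was serially subcultured into 100 µl fresh broth per well and incubated a further 72 h. MBC is the lowest concentration with no visible growth, taken as 99.5% killing of the original inoculum. Streptomycin and ampicillin were the positive controls.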

Enterobacter cloacae [2] = assay: Antibacterial activity against Enterobacter cloacae human isolate after 24 hrs by micro dilution method; type: functional
Outline: (§2)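 Microdilution MIC in 96-well plates. Bacterial suspensions adjusted in sterile saline to 1.0 × 10^5 CFU/ml, giving 1.0 × 10^4 cfu per well in LB broth. Compounds tested at up to 1 mg/ml. Plates incubated 24 h. MIC taken as the lowest concentration with no visible growth under a binocular microscope. OD at 655 nm was also read against a blank and the positive control. Streptomycin and ampicillin were the positive controls.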

Fulvia fulva [3] = assay: Antifungal activity against Fulvia fulva treated for 72 hrs followed by sub-cultivated for 5 days by serial dilution method; type: functional
Outline: (§3)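 MFC obtained after the 72 h, 28 °C malt-broth microdilution (spore inoculum about 1.0 × 10^5 per well, compounds from 1 mg/ml DMSO). 2 µl was serially subcultured into 100 µl broth per well and incubated a further 5 days at 28 °C. MFC is the lowest concentration with no visible growth, taken as 99.5% killing of the original inoculum.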

Bacillus cereus [4] = assay: Antibacterial activity against Bacillus cereus clinical isolate after 24 hrs by micro dilution method; type: functional; outline: as §2
Talaromyces funiculosus [5] = assay: Antifungal activity against Penicillium funiculosum ATCC 36839 treated for 72 hrs followed by sub-cultivated for 5 days by serial dilution method; type: functional; outline: as §3
Bacillus cereus [6] = assay: Antibacterial activity against Bacillus cereus clinical isolate treated for 24 hrs followed by sub-cultivated for 72 hrs by micro dilution method; type: functional; outline: as §1
Staphylococcus aureus [7] = assay: Antibacterial activity against Staphylococcus aureus ATCC 6538 after 24 hrs by micro dilution method; type: functional; conditions: ATCC 6538, 24 h; outline: as §2
Salmonella typhimurium [8] = assay: Antibacterial activity against Salmonella Typhimurium ATCC 13311 treated for 24 hrs followed by sub-cultivated for 72 hrs by micro dilution method; type: functional, Salmonella enterica subsp. enterica serovar Typhimurium; conditions: Salmonella enterica; outline: as §1
Aspergillus versicolor [9] = assay: Antifungal activity against Aspergillus versicolor ATCC 11730 after 72 hrs by serial dilution method; type: functional; conditions: ATCC 11730, 72 h
Outline: (§4)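 Modified microdilution MIC. Spores were washed from malt agar cultures with sterile 0.85% saline containing 0.1% Tween 80 and adjusted to about 1.0 × 10^5 per 100 µl well in malt broth. Compounds were dissolved in DMSO (1 mg/ml). Plates incubated 72 h at 28 °C. MIC is the lowest concentration with no visible growth under a binocular microscope. Bifonazole and ketoconazole were the references.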

Aspergillus versicolor [10] = assay: Antifungal activity against Aspergillus versicolor ATCC 11730 treated for 72 hrs followed by sub-cultivated for 5 days by serial dilution method; type: functional; outline: as §3
Staphylococcus aureus [11] = assay: Antibacterial activity against Staphylococcus aureus ATCC 6538 treated for 24 hrs followed by sub-cultivated for 72 hrs by micro dilution method; type: functional; outline: as §1
Trichoderma viride [12] = assay: Antifungal activity against Trichoderma viride IAM 5061 after 72 hrs by serial dilution method; type: functional; conditions: IAM 5061, 72 h; outline: as §4
Aspergillus flavus [13] = assay: Antifungal activity against Aspergillus flavus ATCC 9643 treated for 72 hrs followed by sub-cultivated for 5 days by serial dilution method; type: functional; outline: as §3
Listeria monocytogenes [14] = assay: Antibacterial activity against Listeria monocytogenes NCTC 7973 after 24 hrs by micro dilution method; type: functional; conditions: NCTC 7973, 24 h; outline: as §2
Aspergillus fumigatus [15] = assay: Antifungal activity against Aspergillus fumigatus human isolate treated for 72 hrs followed by sub-cultivated for 5 days by serial dilution method; type: functional; outline: as §3
Enterobacter cloacae [16] = assay: Antibacterial activity against Enterobacter cloacae human isolate treated for 24 hrs followed by sub-cultivated for 72 hrs by micro dilution method; type: functional; outline: as §1
Escherichia coli [17] = assay: Antibacterial activity against Escherichia coli ATCC 35210 after 24 hrs by micro dilution method; type: functional; conditions: ATCC 35210, 24 h; outline: as §2
Micrococcus flavus [18] = assay: Antibacterial activity against Micrococcus flavus ATCC 10240 treated for 24 hrs followed by sub-cultivated for 72 hrs by micro dilution method; type: functional; outline: as §1
Talaromyces funiculosus [19] = assay: Antifungal activity against Penicillium funiculosum ATCC 36839 after 72 hrs by serial dilution method; type: functional; conditions: ATCC 36839, 72 h; outline: as §4
Penicillium ochrochloron [20] = assay: Antifungal activity against Penicillium ochrochloron ATCC 9112 treated for 72 hrs followed by sub-cultivated for 5 days by serial dilution method; type: functional; outline: as §3
Trichoderma viride [21] = assay: Antifungal activity against Trichoderma viride IAM 5061 treated for 72 hrs followed by sub-cultivated for 5 days by serial dilution method; type: functional; outline: as §3
Salmonella typhimurium [22] = assay: Antibacterial activity against Salmonella Typhimurium ATCC 13311 after 24 hrs by micro dilution method; type: functional, Salmonella enterica subsp. enterica serovar Typhimurium; conditions: Salmonella enterica, ATCC 13311, 24 h; outline: as §2
Penicillium ochrochloron [23] = assay: Antifungal activity against Penicillium ochrochloron ATCC 9112 after 72 hrs by serial dilution method; type: functional; conditions: ATCC 9112, 72 h; outline: as §4
Aspergillus niger [24] = assay: Antifungal activity against Aspergillus niger ATCC 6275 after 72 hrs by serial dilution method; type: functional; conditions: ATCC 6275, 72 h; outline: as §4
Pseudomonas aeruginosa [25] = assay: Antibacterial activity against Pseudomonas aeruginosa ATCC 27853 treated for 24 hrs followed by sub-cultivated for 72 hrs by micro dilution method; type: functional; outline: as §1
Micrococcus flavus [26] = assay: Antibacterial activity against Micrococcus flavus ATCC 10240 after 24 hrs by micro dilution method; type: functional; conditions: ATCC 10240, 24 h; outline: as §2
Aspergillus flavus [27] = assay: Antifungal activity against Aspergillus flavus ATCC 9643 after 72 hrs by serial dilution method; type: functional; conditions: ATCC 9643, 72 h; outline: as §4
Pseudomonas aeruginosa [28] = assay: Antibacterial activity against Pseudomonas aeruginosa ATCC 27853 after 24 hrs by micro dilution method; type: functional; conditions: ATCC 27853, 24 h; outline: as §2
Fulvia fulva [29] = assay: Antifungal activity against Fulvia fulva after 72 hrs by serial dilution method; type: functional; outline: as §4
Aspergillus niger [30] = assay: Antifungal activity against Aspergillus niger ATCC 6275 treated for 72 hrs followed by sub-cultivated for 5 days by serial dilution method; type: functional; outline: as §3
Listeria monocytogenes [31] = assay: Antibacterial activity against Listeria monocytogenes NCTC 7973 treated for 24 hrs followed by sub-cultivated for 72 hrs by micro dilution method; type: functional; outline: as §1
Aspergillus fumigatus [32] = assay: Antifungal activity against Aspergillus fumigatus human isolate after 72 hrs by serial dilution method; type: functional; outline: as §4

Compound	MBC (Escherichia coli [1]) [µM]	MIC (Enterobacter cloacae [2]) [µM]	MFC (Fulvia fulva [3]) [µM]	MIC (Bacillus cereus [4]) [µM]	MFC (Talaromyces funiculosus [5]) [µM]	MBC (Bacillus cereus [6]) [µM]	MIC (Staphylococcus aureus [7]) [µM]	MBC (Salmonella typhimurium [8]) [µM]	MIC (Aspergillus versicolor [9]) [µM]	MFC (Aspergillus versicolor [10]) [µM]	MBC (Staphylococcus aureus [11]) [µM]	MIC (Trichoderma viride [12]) [µM]	MFC (Aspergillus flavus [13]) [µM]	MIC (Listeria monocytogenes [14]) [µM]	MFC (Aspergillus fumigatus [15]) [µM]	MBC (Enterobacter cloacae [16]) [µM]	MIC (Escherichia coli [17]) [µM]	MBC (Micrococcus flavus [18]) [µM]	MIC (Talaromyces funiculosus [19]) [µM]	MFC (Penicillium ochrochloron [20]) [µM]	also measured
COc1cc(Cc2n[nH]c(=S)n2C)c(S(=O)(=O)N(C)C)cc1OC	540 (≈ 201 µg/mL)	270 (≈ 101 µg/mL)	140 (≈ 52.1 µg/mL)	270 (≈ 101 µg/mL)	270 (≈ 101 µg/mL)	540 (≈ 201 µg/mL)	270 (≈ 101 µg/mL)	270 (≈ 101 µg/mL)	140 (≈ 52.1 µg/mL)	270 (≈ 101 µg/mL)	540 (≈ 201 µg/mL)	70 (≈ 26.1 µg/mL)	140 (≈ 52.1 µg/mL)	270 (≈ 101 µg/mL)	270 (≈ 101 µg/mL)	270 (≈ 101 µg/mL)	540 (≈ 201 µg/mL)	540 (≈ 201 µg/mL)	140 (≈ 52.1 µg/mL)	270 (≈ 101 µg/mL)	MFC (Trichoderma viride [21]): 140 µM (≈ 52.1 µg/mL); MIC (Salmonella typhimurium [22]): 270 µM (≈ 101 µg/mL); MIC (Penicillium ochrochloron [23]): 140 µM (≈ 52.1 µg/mL); MIC (Aspergillus niger [24]): 70 µM (≈ 26.1 µg/mL); MBC (Pseudomonas aeruginosa [25]): 540 µM (≈ 201 µg/mL); MIC (Micrococcus flavus [26]): 270 µM (≈ 101 µg/mL); MIC (Aspergillus flavus [27]): 70 µM (≈ 26.1 µg/mL); MIC (Pseudomonas aeruginosa [28]): 540 µM (≈ 201 µg/mL); MIC (Fulvia fulva [29]): 70 µM (≈ 26.1 µg/mL); MFC (Aspergillus niger [30]): 140 µM (≈ 52.1 µg/mL); MBC (Listeria monocytogenes [31]): 270 µM (≈ 101 µg/mL); MIC (Aspergillus fumigatus [32]): 140 µM (≈ 52.1 µg/mL)
CCn1c(Cc2cc(OC)c(OC)cc2S(=O)(=O)N(C)C)n[nH]c1=S	520 (≈ 201 µg/mL)	260 (≈ 100 µg/mL)	70 (≈ 27.1 µg/mL)	520 (≈ 201 µg/mL)	260 (≈ 100 µg/mL)	520 (≈ 201 µg/mL)	260 (≈ 100 µg/mL)	260 (≈ 100 µg/mL)	130 (≈ 50.2 µg/mL)	260 (≈ 100 µg/mL)	520 (≈ 201 µg/mL)	70 (≈ 27.1 µg/mL)	260 (≈ 100 µg/mL)	260 (≈ 100 µg/mL)	260 (≈ 100 µg/mL)	520 (≈ 201 µg/mL)	260 (≈ 100 µg/mL)	520 (≈ 201 µg/mL)	130 (≈ 50.2 µg/mL)	260 (≈ 100 µg/mL)	MFC (Trichoderma viride [21]): 130 µM (≈ 50.2 µg/mL); MIC (Salmonella typhimurium [22]): 260 µM (≈ 100 µg/mL); MIC (Penicillium ochrochloron [23]): 130 µM (≈ 50.2 µg/mL); MIC (Aspergillus niger [24]): 70 µM (≈ 27.1 µg/mL); MBC (Pseudomonas aeruginosa [25]): 260 µM (≈ 100 µg/mL); MIC (Micrococcus flavus [26]): 260 µM (≈ 100 µg/mL); MIC (Aspergillus flavus [27]): 70 µM (≈ 27.1 µg/mL); MIC (Pseudomonas aeruginosa [28]): 260 µM (≈ 100 µg/mL); MIC (Fulvia fulva [29]): 70 µM (≈ 27.1 µg/mL); MFC (Aspergillus niger [30]): 130 µM (≈ 50.2 µg/mL); MBC (Listeria monocytogenes [31]): 520 µM (≈ 201 µg/mL); MIC (Aspergillus fumigatus [32]): 130 µM (≈ 50.2 µg/mL)
